Assay [1] in a line: Binding affinity to HIV1 25-2AP TAR by 2-AP based fluorescence assay. Further details: species or system Human immunodeficiency virus 1. The following applies: read-out: Kd(app). In outline: (§1)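 2-AP-labelled TAR hairpin (U23 or U25 replaced) annealed at 95 °C 3 min, cooled ≥30 min, used at 1 μM in PBS pH 7.4 with compound added from DMSO, 30 min at room temperature with rocking. Fluorescence read at ex 310/em 365 nm, compound fluorescence subtracted, normalized to free RNA. Apparent Kd from nonlinear fit; highest concentration 400 μM; triplicates, ± SD.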

Assay [2] in a line: Binding affinity to HIV1 23-2AP TAR by 2-AP based fluorescence assay. Further details: species or system Human immunodeficiency virus 1. The following applies: read-out: Kd(app). In outline:
as §1

Assay [3] in a line: Binding affinity to HIV1 TAR by FRET based Tat/TAR displacement assay. Further details: species or system Human immunodeficiency virus 1. In outline:
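Unlabeled TAR (100 nM) with 16-mer Tat peptide (N-terminal FAM, C-terminal TAMRA; 12 nM) in 50 mM Tris pH 7.4, 20 mM KCl, 0.01% Triton X-100, 5% DMSO; compound added and incubated 30 min at room temperature with rocking. Read at ex 485/em 590 nm. Controls: complex alone for 0% inhibition, peptide alone for 100%.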

In assay [4] the test system is Human immunodeficiency virus 1. The assay is described as follows: Binding affinity to HIV1 TAR by TOCSY NMR analysis. In outline:
(§2)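 NMR buffer: 20 mM d19-Bis-Tris pH 6.5, 10 mM NaCl, DSA reference, in D2O or 95% H2O/5% D2O. Ligand stocks 10 mM in d6-DMSO; free-ligand samples […], final DMSO 15%. RNA heated 90 °C 4 min, snap-cooled at −20 °C. 1D 1H with excitation sculpting; ligand line broadening with 10 μM TAR; TOCSY shift perturbations.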

Assay [5] deals with Human immunodeficiency virus 1. Briefly: Binding affinity to HIV-1 TAR RNA 5'-UTR assessed as decrease in 1M7 reactivity for residue U25 within TAR bulge and U31, G33 and A35 within apical loop by SHAPE analysis. In outline: (§3)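 RNA (5 pmol) heated to 90 °C 3 min, slowly cooled to 4 °C, in 50 mM Tris-HCl pH 8.0, 100 mM NaCl, 5 mM MgCl2, then 37 °C for 15 min. Ligand added to final 5 or 0.5 μM, 10 min at room temperature. 1M7 at final 3.5 mM (DMSO alone for control), 37 °C 5 min. Primer extension with SuperScript III, capillary electrophoresis; control peak areas subtracted.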

For assay [6], the system named is Human immunodeficiency virus 1. The assay is described as follows: Effect on global topology of HIV-1 RNA 5'-UTR by SHAPE analysis. The essentials: as §3
Assay [7] concerns Human immunodeficiency virus 1. The assay is described as follows: Binding affinity to HIV-1 TAR RNA 5'-UTR assessed as induction of chemical reactivity by SHAPE analysis. In outline: as §3
Assay [8] deals with Human immunodeficiency virus 1. The assay is described as follows: Binding affinity to HIV1 TAR assessed as induction of chemical shift perturbations of TAR residues by NMR analysis. In outline:
as §2

The test system of assay [9] is Human immunodeficiency virus 1. The assay is described as follows: Binding affinity to HIV1 TAR by NMR analysis. The essentials:
as §2

Assay [10] deals with Human immunodeficiency virus 1. The assay is described as follows: Binding affinity to HIV-1 TAR RNA 5'-UTR assessed as 1M7 reactivity reduction throughout TAR with residues U13-14, C19, and G32 by SHAPE analysis. The essentials: as §3

Each structure is given as a SMILES string. Calls of active or inactive are those of the source. No cut-off for these calls is given here.

On to `Cc1ccc2c(N)c(C(=O)Nc3ccccc3C(F)(F)F)sc2n1`, for which the Kd in [1] is 90.1 µM; in assay [2], greater than 400 µM. In addition, the IC50 in assay [3] is 90.4 µM.
For `Cc1ccc2c(N)c(C(=O)Nc3cccc(C(F)(F)F)c3)sc2n1`, in that order: 47.7 µM, 54.1 µM and greater than 400 µM.
`Nc1c(-c2nnc(-c3cccc(C(F)(F)F)c3)o2)sc2ncccc12`: the Kd in [1] is 50.2 µM; in assay [2], 44.1 µM. The compound also registered an IC50 in assay [3] of 37.6 µM.
For `Cc1ccc2c(N)c(C(=O)Nc3cccnc3)sc2n1`, in that order: 68 µM, 89.5 µM and greater than 400 µM.
With `Cc1ccc2c(N)c(-c3nnc(-c4ccccc4)o3)sc2n1`, the Kd is 44.6 µM in assay [1] and 56.9 µM in assay [2]. For the same compound, the IC50 in assay [3] was greater than 300 µM.
For `Cc1cnc2sc(C(=O)Nc3cccc(C(F)(F)F)c3)c(N)c2c1`, in that order: 48.5 µM, 55.4 µM and greater than 400 µM.
For `Cc1ccc2c(N)c(C(=O)Nc3ccc(C(F)(F)F)cc3)sc2n1`, in that order: 75.3 µM, 84.1 µM and 87 µM.
With `Cc1ccc2c(N)c(C(=O)Nc3ccncc3)sc2n1`, the outcome in assay [4], in [5], in assay [7] and in [9] was Active. The result in assay [6] was inactive. For the same compound, the Kd in assay [1] came out at 40 µM; in assay [2] it was 51.1 µM. For the same compound, the Activity entry in assay [8] is “Dose-dependent effect”. In assay [3], this compound registered an IC50 greater than 400 µM.
For `Cc1ccc2c(N)c(C(=O)Nc3ccccn3)sc2n1`, the Kd was determined as 50.3 µM in assay [1] and 64.3 µM in assay [2]. Further, the IC50 in [3] was greater than 400 µM.
Regarding `Cc1ccc2c(N)c(-c3nnc(-c4cccc(C(F)(F)F)c4)o3)sc2n1`, the result in [6] was inactive. The Kd in assay [1] came out at 49.1 µM; in assay [2] it was 75 µM. For the same compound, the outcome in [10] and in assay [7] was Active. The IC50 in assay [3] is 40.1 µM.
For the compound `Cc1ccc2c(N)c(C(=O)NCc3cccc(C(F)(F)F)c3)sc2n1`, the Kd in assay [1] was 66.4 µM; in assay [2], 69.4 µM. The same compound yielded an IC50 in [3] greater than 400 µM.
On the same counts, the results for `Cc1ccc2cc(C(=O)Nc3cccc(C(F)(F)F)c3)sc2n1` are greater than 400 µM, greater than 400 µM and greater than 400 µM.
With `Cc1ccc2c(n1)sc1c(=O)n(-c3cccc(C(F)(F)F)c3)c(=O)[nH]c12`, the Kd in [1] and in assay [2] was greater than 400 µM each time. In assay [3], this compound returned a half-inhibitory concentration (IC50) greater than 400 µM.
Turning to `CC(C)c1ccc2c(N)c(C(=O)Nc3cccc(C(F)(F)F)c3)sc2n1`, the Kd in [1] was 43.3 µM; in assay [2], 107 µM. This compound displayed an IC50 in assay [3] greater than 400 µM.
Take `Cc1ccc2c(N)c(S(=O)(=O)Nc3cccc(C(F)(F)F)c3)sc2n1`: the Kd in assay [1] and in assay [2] was greater than 400 µM each time. The compound also showed an IC50 in assay [3] greater than 400 µM.
As for `Cc1ccc2c(N)c(S(=O)(=O)Nc3cccc(F)c3)sc2n1`, the Kd in assay [1] and in assay [2] was greater than 400 µM each time. Moreover, the IC50 in [3] is greater than 400 µM. In addition, the result in [9] was inactive.
As to `Cc1ccc2c(N)c(-c3nc(-c4cccc(C(F)(F)F)c4)no3)sc2n1`, the Kd in [1] stood at 47.7 µM; in [2] it was 46 µM. This compound also came in with an IC50 in assay [3] of 45.1 µM.
For `Cc1ccnc2sc(C(=O)Nc3cccc(C(F)(F)F)c3)c(N)c12`, in that order: 66.5 µM, 94.1 µM and greater than 400 µM.
On the same counts, the results for `Cc1ccc2c(N)c(-c3nnc(-c4cccc(Cl)c4)o3)sc2n1` are 42.5 µM, 45.6 µM and greater than 400 µM.

The record behind these values is ChEMBL document CHEMBL4715807, “Development of Small Molecules with a Noncanonical Binding Mode to HIV-1 Trans Activation Response (TAR) RNA” (J Med Chem, 2016).
